Hits are enriched below; roughly 5.8% of the tested compounds scored in any of these assays.
KDM4C inh: KDM4C (human) demethylase inhibition; Q9H3R0; GST-KDM4C 2-372, H3K9me3 peptide, LANCE TR-FRET; inhibition, % at 12.5 µM; 96,000 compounds, 0.15% hits; AID 720574;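 active = mean replicate inhibition above about 25%, with at least 55% of replicates also reaching it, limit read from the data, passing the limit was not always enough; inconclusive = only one of those two conditions met; inactive = neither condition met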
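Test system – GST-tagged GASC-1 (JMJD2C) catalytic fragment, aa 2-372 · Medium – HEPES buffer, pH 7.5, plus ascorbate · Reagent – H3K9me3 peptide with Fe(II)/2OG · Compound – one test concentration per compound · Timing – 30 min reaction, 60 min detection, RT · Technique – TR-FRET with Eu antibody and ULight streptavidin, EDTA stop · Read-out basis – inhibition from TR-FRET ratio decrease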
T cruzi growth-1: blocks T. cruzi growth in NIH3T3 culture; T. cruzi beta-gal in NIH3T3, GalScreen luminescence, 90 h; inhibition, % at 8.34 µM; 77,000 compounds, 5.9% hits; AID 624255;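 active = mean inhibition above about 93%, with at least 55% of replicates each passing it, limit read from the data, passing the limit was not always enough; inconclusive = only one of those two conditions holds; inactive = neither condition holds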
IDH1 mut inh: inhibitors of human IDH1 R132H; IDH1 R132H reductase, diaphorase/resazurin fluorescence, 60 min; inhibition, % at 10 µM; 70,000 compounds, 0.18% hits; in the data active = inhibition above about 34%; inconclusive = no clear call, values can overlap the other calls; inactive = below about 11%;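 note: 0% = DMSO and 100% = no enzyme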
Target sequence (O75874 whole entry R132H): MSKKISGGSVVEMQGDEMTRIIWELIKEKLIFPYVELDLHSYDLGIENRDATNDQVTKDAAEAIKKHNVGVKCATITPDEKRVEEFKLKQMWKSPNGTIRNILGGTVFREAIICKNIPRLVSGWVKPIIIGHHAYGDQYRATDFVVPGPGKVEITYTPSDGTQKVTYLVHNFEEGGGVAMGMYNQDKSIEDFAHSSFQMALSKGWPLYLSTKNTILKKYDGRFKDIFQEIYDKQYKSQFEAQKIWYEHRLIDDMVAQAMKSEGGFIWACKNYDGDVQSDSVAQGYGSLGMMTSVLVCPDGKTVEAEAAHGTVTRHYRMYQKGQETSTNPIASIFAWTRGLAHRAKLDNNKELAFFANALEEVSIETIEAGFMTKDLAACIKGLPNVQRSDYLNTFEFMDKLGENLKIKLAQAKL
Pf Dd2 inh: P. falciparum Dd2 growth inhibition. SYBR Green, 72 h; hits give low values. activity change, % at 10 µM. 94,000 compounds, 2.3% hits. AID 1159554; in the data active = activity change below about -80%; inconclusive = no clear call, values can overlap the other calls
T cruzi growth-2: Trypanosoma cruzi proliferation inhibition. shares compounds with T cruzi growth-1. T. cruzi beta-gal in NIH3T3, GalScreen luminescence, 90 h. inhibition, % at 8.35 µM. 5,600 compounds, 72% hits. AID 651739;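 active = mean replicate inhibition above about 95% and at least 55% of replicates individually reaching it, limit read from the data; inconclusive = only one of the two criteria is met; inactive = neither criterion is met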
T cruzi growth-3: inhibitors of T. cruzi proliferation; inhibition, % at 2.09 µM; 5,600 compounds, 21% hits; shares compounds with T cruzi growth-1; T. cruzi beta-gal in NIH3T3, GalScreen luminescence, 90 h;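 active = mean inhibition above about 95%, with at least 55% of replicates also reaching it, limit read from the data; inconclusive = meets just one of the two conditions; inactive = meets neither condition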;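 note: plate controls were neutral control median for no effect and positive control median for full effect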
3T3 cytotox: kills mouse NIH/3T3 fibroblasts; shares compounds with T cruzi growth-1; NIH/3T3 viability, CellTiter-Glo ATP luminescence, 90 h; cytotoxicity (signal decrease), % at 8.35 µM; 5,600 compounds, 14% hits;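 active = mean signal decrease across replicates above about 35% based on untreated-well scatter, with enough replicates individually passing, limit read from the data; inconclusive = no rule stated though some were filed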;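 note: 0% = median of neutral control wells and 100% = median of positive control wells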
3T3 cytotox 2: cytotoxicity in mouse NIH/3T3 fibroblasts; shares compounds with T cruzi growth-1; NIH/3T3 viability, CellTiter-Glo ATP luminescence, 90 h; inhibition, % at 24.9 µM; 5,600 compounds, 56% hits;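 active = mean loss of cell viability signal at or above a set limit, and enough replicates individually reaching it; inconclusive = meets only the mean limit or only the replicate share; inactive = meets neither condition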;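 note: 0% = median of neutral control wells and 100% = median of positive control wells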
* marks the source's active call; other numbers are inactive results.

Results for CN(C)c1ccc2c(c1)[C@@H]1C[C@H](CC(=O)NCc3ccc(Oc4ccccc4)cc3)O[C@H](CO)[C@@H]1O2 ?
KDM4C inh: 1; T cruzi growth-1: 122*; IDH1 mut inh: -1; Pf Dd2 inh: -54; T cruzi growth-2: 43; T cruzi growth-3: 12; 3T3 cytotox: -1; 3T3 cytotox 2: inconclusive

How did Cc1nn(CC(=O)Nc2cc(F)ccc2F)c(C)c1[N+](=O)[O-] do in these assays?
IDH1 mut inh: 0

What do the screens show for `COc1ccc(NC(=O)Nc2ccc3c(c2)C(=O)N([C@@H](C)CO)C[C@H](C)[C@@H](CN(C)C(=O)Nc2ccc(C(F)(F)F)cc2)OCCCC[C@H](C)O3)cc1`?
KDM4C inh: 1; T cruzi growth-1: inconclusive; Pf Dd2 inh: -82*; T cruzi growth-2: 107*; T cruzi growth-3: 110*; 3T3 cytotox: 16; 3T3 cytotox 2: 13

How did CO[C@H](CN(C)C(=O)C1CC1)[C@H](C)CN(C(=O)Nc1ccc(C(F)(F)F)cc1)[C@H](C)CO do in these assays?
KDM4C inh: -2; T cruzi growth-1: 111*; IDH1 mut inh: 0; Pf Dd2 inh: 17; T cruzi growth-2: 35; T cruzi growth-3: -13; 3T3 cytotox: 1; 3T3 cytotox 2: 25*

What do the screens show for `C[C@H](CO)N1C[C@H](C)[C@@H](CN(C)C(=O)Cc2ccccc2)Oc2cc(C#Cc3ccccc3F)ccc2S1(=O)=O`?
KDM4C inh: -4; T cruzi growth-1: 124*; IDH1 mut inh: 0; Pf Dd2 inh: inconclusive; T cruzi growth-2: 85; T cruzi growth-3: 92; 3T3 cytotox: -1; 3T3 cytotox 2: 1

What do the screens show for `O=C(Nc1ccc(F)cc1)N1CCCCN2[C@H](CO)[C@H](c3ccc(-c4cccc(F)c4)cc3)[C@H]2C1`?
KDM4C inh: 0; T cruzi growth-1: 49; Pf Dd2 inh: -26

How did C[C@@H]1CN([C@H](C)CO)C(=O)c2cc(NS(=O)(=O)c3ccc(Cl)cc3)ccc2O[C@@H](C)CCCCO[C@H]1CN(C)C(=O)Nc1ccc(C(F)(F)F)cc1 do in these assays?
KDM4C inh: 3; T cruzi growth-1: 86; IDH1 mut inh: 5; Pf Dd2 inh: -68

How did O=C(CSc1nc2ccc(NC(=O)c3ccccc3Br)cc2s1)Nc1ccccc1 do in these assays?
IDH1 mut inh: 0

What do the screens show for `C/C=C/c1ccc2c(c1)O[C@H](CN(C)Cc1cccnc1)[C@H](C)CN([C@H](C)CO)S2(=O)=O`?
KDM4C inh: -1; T cruzi growth-1: 39; IDH1 mut inh: 0; Pf Dd2 inh: 9

How did C[C@H]1CN([C@@H](C)CO)C(=O)c2cccc(NC(=O)c3ccncc3)c2O[C@@H]1CN(C)Cc1ccncc1 do in these assays?
KDM4C inh: 3; T cruzi growth-1: 52; Pf Dd2 inh: 6

How did C/C=C/c1ccc([C@H]2[C@@H](CO)N3CCCCN(S(=O)(=O)c4ccc(OC)cc4)C[C@H]23)cc1 do in these assays?
KDM4C inh: 13; T cruzi growth-1: 85; Pf Dd2 inh: -70

Results for COc1ccc(-n2c(SCC(=O)N(c3ccccc3)c3ccccc3)nc3ccccc3c2=O)cc1 ?
IDH1 mut inh: 0

How did C[C@@H]1CN([C@@H](C)CO)S(=O)(=O)c2ccc(C#CC3CC3)cc2O[C@@H]1CN(C)Cc1ccccc1 do in these assays?
KDM4C inh: -2; T cruzi growth-1: 37; IDH1 mut inh: -1; Pf Dd2 inh: -40

How did C[C@@H]1CN([C@H](C)CO)S(=O)(=O)c2ccc(/C=C/c3ccccc3)cc2O[C@H]1CN(C)C(=O)c1ccccc1 do in these assays?
T cruzi growth-1: 128*; IDH1 mut inh: -4; Pf Dd2 inh: -79; T cruzi growth-2: 111*; T cruzi growth-3: 87; 3T3 cytotox: 16; 3T3 cytotox 2: 100*

Results for COc1ccc(NC(=O)Nc2ccc3c(c2)C(=O)N([C@@H](C)CO)C[C@H](C)[C@@H](CN(C)S(=O)(=O)c2ccc(C)cc2)OCCCC[C@H](C)O3)cc1 ?
KDM4C inh: 6; T cruzi growth-1: 102*; IDH1 mut inh: 5; Pf Dd2 inh: -70; T cruzi growth-2: 105*; T cruzi growth-3: 34; 3T3 cytotox: -3; 3T3 cytotox 2: 4

Results for CN(C)c1ccc2c(c1)[C@H]1C[C@H](CC(=O)NCc3ccc(-c4ccccc4)cc3)O[C@H](CO)[C@H]1O2 ?
KDM4C inh: 3; Pf Dd2 inh: -45

What do the screens show for `CS(=O)(=O)N(CC(=O)Nc1cc(C(F)(F)F)ccc1Cl)c1ccccc1`?
IDH1 mut inh: 0

Results for Cc1nc(SCC(N)=O)c2c(C)c(C)sc2n1 ?
IDH1 mut inh: 0

How did COc1cccc(NC(=O)Nc2ccc3c(c2)C(=O)N(C)C[C@H](OC)[C@@H](C)CN[C@H](C)CO3)c1 do in these assays?
KDM4C inh: -1; T cruzi growth-1: -9; IDH1 mut inh: 0; Pf Dd2 inh: 7

How did CN1c2ccc(-c3ccccc3)cc2[C@H]2[C@H](CCN2C(=O)Cc2cccnc2)[C@H]1CO do in these assays?
KDM4C inh: 1; T cruzi growth-1: inconclusive; Pf Dd2 inh: 6; T cruzi growth-2: 99*; T cruzi growth-3: 76; 3T3 cytotox: -11; 3T3 cytotox 2: -7

How did CC(C)CC#Cc1ccc2c(c1)O[C@H](CN(C)Cc1cccnc1)[C@H](C)CN([C@H](C)CO)S2(=O)=O do in these assays?
KDM4C inh: -2; T cruzi growth-1: 106*; IDH1 mut inh: 16; T cruzi growth-2: 104*; T cruzi growth-3: 82; 3T3 cytotox: 32; 3T3 cytotox 2: 103*

How did C[C@@H]1CN([C@H](C)CO)C(=O)c2cc(NC(=O)Nc3cccc4ccccc34)ccc2O[C@@H]1CN(C)Cc1ccc(C(F)(F)F)cc1 do in these assays?
KDM4C inh: 0; T cruzi growth-1: 92*; IDH1 mut inh: 2; Pf Dd2 inh: -8; T cruzi growth-2: 97*; T cruzi growth-3: 88; 3T3 cytotox: 47*; 3T3 cytotox 2: 38*

How did O=C(Nc1cc(F)ccc1F)N1CCCCN2[C@H](C1)[C@H](c1ccc(-c3ccccc3)cc1)[C@@H]2CO do in these assays?
KDM4C inh: -1; T cruzi growth-1: 99*; Pf Dd2 inh: -7; T cruzi growth-2: 108*; T cruzi growth-3: 61; 3T3 cytotox: 30; 3T3 cytotox 2: 20

How did C[C@@H]1CN([C@@H](C)CO)S(=O)(=O)c2ccc(C#Cc3ccccn3)cc2O[C@H]1CN(C)Cc1ccc(F)cc1 do in these assays?
KDM4C inh: -26; T cruzi growth-1: 128*; IDH1 mut inh: 0; Pf Dd2 inh: -47; T cruzi growth-2: 97*; T cruzi growth-3: inconclusive; 3T3 cytotox: 50*; 3T3 cytotox 2: 39*

What do the screens show for `Cc1noc(C)c1S(=O)(=O)N(C)C[C@@H]1OCCCC[C@@H](C)Oc2ccc(NC(=O)Nc3ccc(C(F)(F)F)cc3)cc2C(=O)N([C@@H](C)CO)C[C@@H]1C`?
KDM4C inh: -1; T cruzi growth-1: 86; Pf Dd2 inh: -15

Assay outcomes as filed in PubChem.
